Test results published in paper PMC6363533 (Biochemistry, 2018).
Marks after values point to notes of the source that are not given here.

B1: KMM: His-tagged recombinant β-antithrombin double mutant, Lys125 and Arg129 mutated to Met (protein)
chain: HGSPVDICTAKPRDIPMNPMCIYRSPEKKATEDEGSEQKIPEATNRRVWELSKANSRFATTFYQHLADSKNDNDNIFLSPLSISTAFAMTKLGACNDTLQQLMEVFKFDTISEKTSDQIHFFFAMLNCMLYRKAQKSSKLVSANRLFGDKSLTFNETYQDISELVYGAKLQPLDFKENAEQSRAAINKWVSNKTEGRITDVIPSEAINELTVLVLVNTIYFKGLWKSKFSPENTRKELFYKADGESCSASMMYQEGKFRYRRVAEGTQVLELPFKGDDITMVLILPKPEKSLAKVEKELTPEVLQEWLDELEEMMLVVHMPRFRIEDGFSLKEQLQDMGLVDLFSPEKSKLPGIVAEGRDDLYVSDAFHKAFLEVNEEGSEAAASTAVVIAGRSLNPNRVTFKANRPFLVFIREVPLNTIIFMGRVANPCVK
modifications: left off: His6, C-terminal, kept
B2: MMM: His-tagged recombinant β-antithrombin triple mutant, Lys114, Lys125 and Arg129 mutated to Met (protein)
chain: HGSPVDICTAKPRDIPMNPMCIYRSPEKKATEDEGSEQKIPEATNRRVWELSKANSRFATTFYQHLADSKNDNDNIFLSPLSISTAFAMTKLGACNDTLQQLMEVFKFDTISEMTSDQIHFFFAMLNCMLYRKAQKSSKLVSANRLFGDKSLTFNETYQDISELVYGAKLQPLDFKENAEQSRAAINKWVSNKTEGRITDVIPSEAINELTVLVLVNTIYFKGLWKSKFSPENTRKELFYKADGESCSASMMYQEGKFRYRRVAEGTQVLELPFKGDDITMVLILPKPEKSLAKVEKELTPEVLQEWLDELEEMMLVVHMPRFRIEDGFSLKEQLQDMGLVDLFSPEKSKLPGIVAEGRDDLYVSDAFHKAFLEVNEEGSEAAASTAVVIAGRSLNPNRVTFKANRPFLVFIREVPLNTIIFMGRVANPCVK
modifications: left off: His6, C-terminal, kept

Legend:
[1] = Rapid; assay type: binding; details: natural pentasaccharide; for Limiting rate constant at heparin saturation (k+2 + k−2): I 0.04, pH 6, 25°C; for 1/K2 / k+2, forward conformational activation rate constant / k−2, reverse conformational activation rate constant: I 0.04, pH 6.0, 25°C; for 1/K2: 1/K2 = (K1/KD,obs) − 1; for k+2, forward conformational activation rate constant / k−2, reverse conformational activation rate constant: ±S.E.; for k−2, reverse conformational activation rate constant: possibly overestimated (conformational selection pathway)
[2] = target: factor Xa (Homo sapiens, UniProt P00742); assay type: biochemical; details: for k−H FXa, association rate constant of free antithrombin / k−H FXa, fractional wild-type value (in parentheses) / Enhancement of basal reactivities with both factors Xa and IXa: absence of heparin; for k−H FXa, association rate constant of free antithrombin / k−H FXa, fractional wild-type value (in parentheses) / kH FXa, association rate constant of heparin-complexed antithrombin / kH FXa, fractional wild-type value (in parentheses): 20 mM MES; for k−H FXa, association rate constant of free antithrombin / kH FXa, association rate constant of heparin-complexed antithrombin: 5 mM CaCl2, 0.1 % PEG 8000, pH 6.0, 25°C, ±S.E.; for k−H FXa, fractional wild-type value (in parentheses) / kH FXa, fractional wild-type value (in parentheses): 5 mM CaCl2, pH 6.0, 25°C; for Enhancement of basal reactivities with both factors Xa and IXa: relative to wild-type, range covers factor Xa and factor IXa; for kH FXa, association rate constant of heparin-complexed antithrombin / kH FXa, fractional wild-type value (in parentheses): natural pentasaccharide complex
Chain of factor Xa (P00742 41-179 limits assumed): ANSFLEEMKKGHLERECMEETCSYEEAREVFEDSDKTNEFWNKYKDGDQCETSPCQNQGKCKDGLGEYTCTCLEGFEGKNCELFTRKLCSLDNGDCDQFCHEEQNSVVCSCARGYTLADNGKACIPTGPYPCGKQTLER
Chain of factor Xa (P00742 235-488 limits assumed): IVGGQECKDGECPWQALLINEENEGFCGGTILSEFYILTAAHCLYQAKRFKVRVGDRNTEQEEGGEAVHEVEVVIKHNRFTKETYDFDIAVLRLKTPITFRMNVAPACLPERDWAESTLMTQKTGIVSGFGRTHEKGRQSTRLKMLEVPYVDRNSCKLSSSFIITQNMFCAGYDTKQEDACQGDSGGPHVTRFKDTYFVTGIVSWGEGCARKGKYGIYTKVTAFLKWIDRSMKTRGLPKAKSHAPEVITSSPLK

[3] = assay type: binding; details: for Loss of nonionic binding energy relative to wild-type / Kd: natural pentasaccharide; for Kd: read-out: KD,obs, I 0.04, pH 6.0, 25°C, measured directly at I 0.04 or calculated from the ionic strength dependence of KD,obs
Summary of the method: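 Recombinant His-tagged antithrombin (~100 nM), expressed in Sf9 and Ni-NTA purified, was titrated with pentasaccharide at 25°C. Binding was followed by tryptophan fluorescence enhancement (ex 280 nm, em 340 nm). Stocks were diluted extensively. Data were fit by quadratic binding equation for KD and stoichiometry.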

[4] = target: factor IXa (Homo sapiens, UniProt P00740); assay type: biochemical; details: for k−H FIXa, association rate constant of free antithrombin / k−H FIXa, fractional wild-type value (in parentheses): absence of heparin; for k−H FIXa, association rate constant of free antithrombin / k−H FIXa, fractional wild-type value (in parentheses) / kH FIXa, association rate constant of heparin-complexed antithrombin / kH FIXa, fractional wild-type value (in parentheses): 20 mM MES; for k−H FIXa, association rate constant of free antithrombin / kH FIXa, association rate constant of heparin-complexed antithrombin: 5 mM CaCl2, 0.1 % PEG 8000, pH 6.0, 25°C, ±S.E.; for k−H FIXa, fractional wild-type value (in parentheses) / kH FIXa, fractional wild-type value (in parentheses): 5 mM CaCl2, pH 6.0, 25°C; for kH FIXa, association rate constant of heparin-complexed antithrombin / kH FIXa, fractional wild-type value (in parentheses): natural pentasaccharide complex
Chain of factor IXa (P00740 47-191 limits assumed): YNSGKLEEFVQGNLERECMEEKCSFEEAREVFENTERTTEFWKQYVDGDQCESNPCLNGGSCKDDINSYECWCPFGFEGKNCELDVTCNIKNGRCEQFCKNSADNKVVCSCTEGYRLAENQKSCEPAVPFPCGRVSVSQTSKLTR
Chain of factor IXa (P00740 227-461 limits assumed): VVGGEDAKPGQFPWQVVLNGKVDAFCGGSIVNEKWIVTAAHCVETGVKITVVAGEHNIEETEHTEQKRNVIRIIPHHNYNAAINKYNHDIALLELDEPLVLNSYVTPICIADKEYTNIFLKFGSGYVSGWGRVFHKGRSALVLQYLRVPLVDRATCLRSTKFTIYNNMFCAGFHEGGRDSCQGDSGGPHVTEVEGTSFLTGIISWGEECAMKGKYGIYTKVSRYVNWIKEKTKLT

Molecule	Limiting rate constant at heparin saturation (k+2 + k−2) [1] [s⁻¹]	1/K2 [1]	k+2, forward conformational activation rate constant [1] [s⁻¹]	k−H FXa, association rate constant of free antithrombin [2]	k−H FXa, fractional wild-type value (in parentheses) [2]	Enhancement of basal reactivities with both factors Xa and IXa [2]	kH FXa, association rate constant of heparin-complexed antithrombin [2]	kH FXa, fractional wild-type value (in parentheses) [2]	Loss of nonionic binding energy relative to wild-type [3] [%]	Kd [3] [nM]	k−H FIXa, association rate constant of free antithrombin [4]	k−H FIXa, fractional wild-type value (in parentheses) [4]	kH FIXa, association rate constant of heparin-complexed antithrombin [4]	kH FIXa, fractional wild-type value (in parentheses) [4]	k+2, forward conformational activation rate constant ([1]; listed as Lys114)	k−2, reverse conformational activation rate constant [1]	k−2, reverse conformational activation rate constant ([1]; listed as Lys125/Arg129)	Heparin pentasaccharide binding stoichiometry [3]	Heparin-activated reactivity with factor IXa, % of wild-type ([4]; saturating natural pentasaccharide, MES/Ca2+ pH 6 buffer) [%]
KKM: His-tagged recombinant β-antithrombin variant with Arg129 mutated to Met	1020	10000	1020 ± 120	1.3±0.1 × 10^3 M^−1s^−1	2.3	1.3–2.3 fold	7.6±0.3 ×10^4 M^−1s^−1	0.99	17	0.16	6.9±0.4 × 10^1 M^−1s^−1	1.3	6.2±0.3 × 10^3 M^−1s^−1	0.62	–	–	–	–	–
KKR (WT): Recombinant wild-type β-antithrombin (Asn135 mutated to Gln) with C-terminal 6XHis-tag, expressed in Sf9 insect cells	–	6 × 10^6	1140 ± 110	5.7±0.4 × 10^2 M^−1s^−1	1	–	–	1	–	–	5.4±0.4 × 10^1 M^−1s^−1	1	–	1	–	–	–	–	–
KMR: His-tagged recombinant β-antithrombin variant with Lys125 mutated to Met	550 to 690	4300	550 ± 40	1.2±0.1 × 10^3 M^−1s^−1	2.1	1.3–2.3 fold	8.1±0.3 ×10^4 M^−1s^−1	1.1	24	0.86	9.6±0.6 × 10^1 M^−1s^−1	1.8	6.8±0.8 × 10^3 M^−1s^−1	0.68	–	–	–	–	–
MKR: His-tagged recombinant β-antithrombin variant with Lys114 mutated to Met	40	8^c	17 ± 2	2.6±0.3 × 10^2 M^−1s^−1	0.46	–	6.4±0.3 ×10^4 M^−1s^−1	0.83	–	560	–	–	2.1±0.1 × 10^3 M^−1s^−1	0.21	~ 20 s^−1	23±2^c s^−1	–	–	–
B1	550 to 690	~400^c	690 ± 240	2.0±0.1 ×10^3 M^−1s^−1	3.5	2.8–3.5 fold	5.6±0.4 ×10^4 M^−1s^−1	0.73	–	70	1.5±0.2 × 10^2 M^−1s^−1	2.8	3.6±0.2 × 10^3 M^−1s^−1	0.36	–	74±7^c s^−1	~ 70 s^−1	~0.5 mole heparin/mole antithrombin	–
B2	–	–	–	–	–	–	–	0.04	60	–	2.3±0.2 × 10^1 M^−1s^−1	0.43	–	0.003	–	–	–	–	0.3
